Here are results for 15 molecules from ChEMBL document CHEMBL1134715, “Aryloxy substituted N-arylpiperazinones as dual inhibitors of farnesyltransferase and geranylgeranyltransferase-I” (Bioorg Med Chem Lett, 2001).

For test [1], the target named is T1, Geranylgeranyl transferase type I (Homo sapiens, UniProt P49354+P53609). As to the kind of experiment: In vitro inhibition against human Geranylgeranyl transferase type I catalyzed by incorporation of [3H]- GGPP (geranylgeranyl pyrophosphate) into biotinylated peptide corresponding to the c-terminus of human Ki-Ras. The format is protein-complex assay. The method, boiled down: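 Human GGPTase-I transferred [3H]GGPP onto a biotinylated human Ki-Ras C-terminal peptide. Enzyme and inhibitor were preincubated 30 min with 5 mM ATP before reaction. Some values were instead run without preincubation. IC50 is the concentration halving incorporation.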

Test [2] has as its target T2, Protein farnesyltransferase (Homo sapiens, UniProt P49354+P49356). As to the kind of experiment: In vitro inhibition against human Farnesyltransferase catalyzed by incorporation of [3H]- FPP into recombinant Ras-CVIM. The format is protein-complex assay.
In test [3] the target is T2, Protein farnesyltransferase. Description: Concentration required to displace 50% of a radiolabeled farnesyltransferase inhibitor from FPTase in cultured Ha-Ras transformed RAT1 cells. The format is functional, cell-based.
In test [4] the target is T1, Geranylgeranyl transferase type I. As to the kind of experiment: Minimal concentration required to inhibit Rap 1a processing (prenylation) in PSN-1 cell. The test is classed as functional, cell-based.
Test [5] relates to Rat1. Description: Inhibition of colony formation in v-H-ras-transformed RAT1 cells. The format is functional. The following applies: Rattus norvegicus. The essentials: (§1)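 Anchorage-independent growth of ras-transformed RAT1 cells in soft agar, read as colony formation. Potency is reported as IC90 for blocking colonies.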
For test [6], the system named is Rat1. Description: Percent RAT1 cell survival at 10 uM assessed by MTT viability staining. The format is functional. The following applies: Rattus norvegicus, read-out: Survival.
Test [7] deals with Rat1. Description: Inhibition of colony formation in K-ras-transformed RAT1 cells, ranges from 0.3-1. The test is classed as functional. The following applies: Rattus norvegicus. The essentials:
as §1

Converted amounts (≈) assume the structure as drawn.

For `N#Cc1ccc(Cn2cncc2CN2CCN(c3cccc(Cl)c3)C(=O)C2)cc1Oc1ccc2c(c1)CCCC2`, the IC50 – broadly, the point on the concentration scale where inhibition reaches its midpoint – is 290 nM in test [1] and 4 nM in test [2].
`N#Cc1ccc(Cn2cncc2CN2CCN(c3cccc(Cl)c3)C(=O)C2)cc1Sc1ccccc1`: the results for the IC50 in test [1], in test [2] and in test [3] were 12 nM, 18 nM and 255 nM, respectively.
In the case of `O=C1CN(Cc2cncn2Cc2cccc(Oc3ccccc3)c2)CCN1c1cccc(Cl)c1`, in test [1], half-maximal inhibition (IC50) required 65 nM.
With `N#Cc1ccc(Cn2cncc2CN2CCN(c3cccc(Cl)c3)C(=O)C2)cc1Oc1ccc2ccccc2c1`, the values for the IC50 in test [1], in test [2] and in test [3] were 199 nM, 1 nM and 48 nM, respectively.
In test [4], `N#Cc1ccc(Cn2cncc2CN2CCN(c3cccc(Cl)c3)C(=O)C2)cc1` [L-778123 FREE BASE] had an MIC of 1 µM (≈ 0.406 µg/mL). Also, in the test on Rat1 [5], the 90% effect level (IC90) was put at 100 nM.
With `N#Cc1ccc(Cn2cncc2CN2CCN(c3cccc(Cl)c3)C(=O)C2)cc1Oc1ccc(OCc2ccccc2)cc1`, the IC50 in test [1] turned out to be 62 nM; in test [2], 32 nM; in test [3] it was 311 nM.
`N#Cc1ccc(Cn2cncc2CN2CCN(c3cccc(Cl)c3)C(=O)C2)cc1Oc1cccc(Cl)c1`: the IC50 in test [1] was 20 nM; in test [2], 4 nM; in test [3], 93 nM.
Consider `N#Cc1ccc(Cn2cncc2CN2CCN(c3cccc(Cl)c3)C(=O)C2)cc1Oc1cccnc1`, for which the IC50 in test [1] was 52 nM; in test [2], 11 nM; in test [3], 17 nM. In test [4], this molecule came in with an MIC of 1 µM (≈ 0.499 µg/mL).
Take `N#Cc1cc(Cn2cncc2CN2CCN(c3cccc(Cl)c3)C(=O)C2)ccc1Oc1ccccc1`: the IC50 in test [1] was determined as 809 nM; in test [2], 9 nM.
On to `O=C1CN(Cc2cncn2Cc2cccc(Oc3ccccc3)c2)CCN1c1ccc(Cl)cc1`, for which the values for the IC50 in test [1] and in test [2] were 136 nM and 670 nM, respectively.
Turning to `N#Cc1ccc(Cn2cncc2CN2CCN(c3cccc(Cl)c3)C(=O)C2)cc1Oc1ccccc1`, the values for the IC50 in test [1], in test [2] and in test [3] were 22 nM, 7 nM and 110 nM, respectively. Besides, the viability at 10 µM with Rat1 [6] stood at 80%. In addition, the IC90 (commonly the point of the concentration-response curve where the effect stands at 90%) with Rat1 [7] was 1000 nM; in the test with Rat1 [5] it was 300 nM. Moreover, the MIC in test [4] came to 1 µM (≈ 0.498 µg/mL).
For the molecule `N#Cc1ccc(Cn2cncc2CN2CCN(c3cccc(Cl)c3)C(=O)C2)cc1Oc1ccc(Cl)cc1`, the half-inhibitory concentration (IC50) is 15 nM in test [1], 19 nM in test [2] and 350 nM in test [3].
For the molecule `O=C1CN(Cc2cncn2Cc2cccc(Oc3ccccc3)c2)CCN1c1ccc(C(F)(F)F)cc1`, the IC50 was 155 nM in test [1] and 5770 nM in test [2].
Regarding `N#Cc1ccc(Cn2cncc2CN2CCN(c3cccc(Cl)c3)C(=O)C2)cc1Oc1cccc(OCCO)c1`, the values for the IC50 in test [1], in test [2] and in test [3] were 1.3 nM, 2.5 nM and 8 nM, respectively. For the same molecule, in test [4], the MIC came out at 3 µM (≈ 1.67 µg/mL).
For the molecule `N#Cc1ccc(Cn2cncc2CN2CCN(c3cccc(Cl)c3)C(=O)C2)cc1Oc1ccccc1Cl`, the values for the IC50 in test [1], in test [2] and in test [3] were 0.7 nM, 7 nM and 41 nM, respectively. This molecule also gave an MIC in test [4] of 0.3 µM (≈ 0.16 µg/mL).
